From ChEMBL document CHEMBL1649433, “Violacein extracted from Chromobacterium violaceum inhibits Plasmodium growth in vitro and in vivo” (Antimicrob Agents Chemother, 2009)
The source made the active and inactive calls. No cut-off for these calls is given here.

Key:
Plasmodium falciparum [1] = test: Antimalarial activity against Plasmodium falciparum mature blood forms (24 to 48 hrs ring stage) infected in erythrocytes after 24 hrs by [3H]hypoxanthine incorporation assay; format: functional, organism-based; details: in the assay text read “trophozoites and schizonts stage” for “ring stage”
Procedure, shortened: (§1)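 Synchronized (±6 h) P. falciparum 3D7 blood stages were prepared by repeated 5% sorbitol treatment. Rings (0-24 h) or trophozoites/schizonts (24-48 h) were used at 1% parasitemia and 2% final hematocrit, exposed to violacein for 24 h, and growth was read by [3H]-hypoxanthine incorporation. Inhibition % = [1 − (CPM treated − CPM uninfected RBC)/(CPM untreated − CPM uninfected RBC)] × 100. Runs were in triplicate.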

Plasmodium chabaudi [2] = test: Antimalarial activity against nonlethal Plasmodium chabaudi chabaudi AS infected in C57BL/6 mouse assessed as inhibition of parasitemia at 0.075 mg/kg/day, ip administered 1 hr post-infection and measured on day 5 post-infection; format: functional, organism-based
Procedure, shortened: (§2)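 C57BL/6 mice (7-10 per group, 7-10 weeks old, 20 ± 3 g) were infected i.p. with 10^6 P. chabaudi chabaudi AS infected erythrocytes. Violacein was given i.p. daily for 11 days (days 0-10), starting 1 h post-infection. Parasitemia was counted daily on Giemsa-stained smears (≥1,000 erythrocytes) and inhibition was calculated against untreated infected mice.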

Plasmodium chabaudi [3] = test: Antimalarial activity against nonlethal Plasmodium chabaudi chabaudi AS infected in C57BL/6 mouse assessed as inhibition of parasitemia at 7.5 mg/kg/day, ip administered 1 hr post-infection and measured on day 8 post-infection; format: functional; details: route intraperitoneal
Procedure, shortened: (§3)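 C57BL/6 mice (7-10 per group, aged 7-10 weeks, 20 ± 3 g) infected i.p. with 106 IE of P. c. chabaudi AS; given daily i.p. doses of 0.75 to 7.5 mg/kg/day for 11 consecutive days (days 0-10), first dose 1 h p.i. Parasitemia counted daily in Giemsa-stained smears (≥1,000 erythrocytes) until day 12; inhibition relative to untreated mice.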

Plasmodium chabaudi [4] = test: Antimalarial activity against lethal Plasmodium chabaudi chabaudi AJ infected in C57BL/6 mouse assessed as mouse survival rate at 7.5 mg/kg/day, ip administered 1 hr post-infection and measured on day 16 post-infection; format: functional; details: route intraperitoneal
Procedure, shortened: (§4)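 C57BL/6 mice, groups of 10, aged 7-10 weeks, 20 ± 3 g, infected i.p. with 106 IE of lethal P. c. chabaudi AJ; 7.5 mg/kg/day given i.p. for 11 consecutive days (days 0-10 p.i.), first dose 1 h p.i.; survival followed daily versus untreated mice; Log-Rank test.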

Plasmodium chabaudi [5] = test: Antimalarial activity against nonlethal Plasmodium chabaudi chabaudi AS infected in C57BL/6 mouse assessed inhibition of parasitemia at 7.5 mg/kg/day, ip for 10 days followed by compound withdrawal and measured on day 16 post-infection; format: functional; details: route intraperitoneal
Procedure, shortened: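 Mice infected i.p. with 106 P. c. chabaudi AS IE; 7.5 mg/kg/day given i.p. for 11 days (0-10 p.i.) from 1 h p.i., then withdrawn. Parasitemia followed in Giemsa-stained smears until day 22 p.i. versus untreated mice; Mann-Whitney U test.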

Plasmodium chabaudi [6] = test: Antimalarial activity against nonlethal Plasmodium chabaudi chabaudi AS infected in C57BL/6 mouse assessed as inhibition of parasitemia at 0.075 mg/kg/day, ip administered 1 hr post-infection and measured on day 6 post-infection; format: functional, organism-based; procedure, shortened: as §2
[7] = Toxicity in erythrocytes assessed as red blood cell density at 14 uM after 48 hrs; format: cell-based; details: erythrocyte
Procedure, shortened: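 Uninfected erythrocytes were cultured 48 h at 37°C with a range of violacein concentrations. Cells were counted in a Neubauer chamber. RBC density was expressed as % of the drug-free control: (RBC/mL with violacein ÷ RBC/mL without) × 100. Results are means of triplicates ± SD, with Mann-Whitney U test for significance.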

Plasmodium chabaudi [8] = test: Antimalarial activity against lethal Plasmodium chabaudi chabaudi AJ infected in C57BL/6 mouse assessed as mouse survival rate at 7.5 mg/kg/day, ip administered 1 hr post-infection and measured on day 9 post-infection; format: functional; details: route intraperitoneal; procedure, shortened: as §4
Plasmodium chabaudi [9] = test: Antimalarial activity against nonlethal Plasmodium chabaudi chabaudi AS infected in C57BL/6 mouse assessed as inhibition of parasitemia at 0.075 mg/kg/day, ip administered 1 hr post-infection and measured on day 8 post-infection; format: functional; details: route intraperitoneal
Plasmodium falciparum [10] = test: Antimalarial activity against chloroquine-resistant Plasmodium falciparum S20 infected in erythrocytes after 48 hrs by [3H]hypoxanthine incorporation assay; format: functional, organism-based
Procedure, shortened: (§5)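 Erythrocytes infected with P. falciparum at 1% parasitemia, 2% final hematocrit; growth read by [3H]-hypoxanthine incorporation after 48 h at 37°C. Inhibition % = [1 – (CPM treated IE – CPM NE)/(CPM untreated IE – CPM NE)] x 100, untreated IE as 100% growth. Triplicates, at least three times with different batches and cells; concentrations from 0.06 µM upward; IC50 from dose-response.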

Plasmodium falciparum [11] = test: Antimalarial activity against Plasmodium falciparum young blood forms (0 to 24 hrs ring stage) infected in erythrocytes after 24 hrs by [3H]hypoxanthine incorporation assay; format: functional, organism-based; procedure, shortened: as §1
Plasmodium chabaudi [12] = test: Antimalarial activity against nonlethal Plasmodium chabaudi chabaudi AS infected in C57BL/6 mouse assessed as inhibition of parasitemia at 0.75 mg/kg/day, ip administered 1 hr post-infection and measured on day 5 post-infection; format: functional; details: route intraperitoneal; procedure, shortened: as §3
Plasmodium chabaudi [13] = test: Antimalarial activity against nonlethal Plasmodium chabaudi chabaudi AS infected in C57BL/6 mouse assessed as inhibition of parasitemia at 3.75 mg/kg/day, ip administered 1 hr post-infection and measured on day 5 post-infection; format: functional; details: route intraperitoneal; procedure, shortened: as §3
Plasmodium chabaudi [14] = test: Antimalarial activity against nonlethal Plasmodium chabaudi chabaudi AS infected in C57BL/6 mouse assessed as inhibition of parasitemia at 0.075 mg/kg/day, ip administered 1 hr post-infection and measured on day 7 post-infection; format: functional, organism-based; procedure, shortened: as §2
Plasmodium chabaudi [15] = test: Antimalarial activity against nonlethal Plasmodium chabaudi chabaudi AS infected in C57BL/6 mouse assessed as inhibition of parasitemia at 3.75 mg/kg/day, ip administered 1 hr post-infection and measured on day 6 post-infection; format: functional; details: route intraperitoneal; procedure, shortened: as §3
Plasmodium chabaudi [16] = test: Antimalarial activity against nonlethal Plasmodium chabaudi chabaudi AS infected in C57BL/6 mouse assessed as inhibition of parasitemia at 0.75 mg/kg/day, ip administered 1 hr post-infection and measured on day 7 post-infection; format: functional; details: route intraperitoneal; procedure, shortened: as §3
Plasmodium chabaudi [17] = test: Antimalarial activity against nonlethal Plasmodium chabaudi chabaudi AS infected in C57BL/6 mouse assessed as inhibition of parasitemia at 7.5 mg/kg/day, ip administered 5 days post-infection and measured on day 7 post-infection; format: functional; details: route intraperitoneal
Procedure, shortened: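 Mice infected i.p. with 106 P. c. chabaudi AS IE; 7.5 mg/kg/day given i.p. daily from day 5 p.i. (16% parasitemia) to day 10 (6 days). Parasitemia counted daily in Giemsa-stained smears (≥1,000 erythrocytes) versus untreated mice; Mann-Whitney U test.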

Plasmodium chabaudi [18] = test: Antimalarial activity against nonlethal Plasmodium chabaudi chabaudi AS infected in C57BL/6 mouse assessed as inhibition of parasitemia at 0.75 mg/kg/day, ip administered 1 hr post-infection and measured on day 6 post-infection; format: functional; details: route intraperitoneal; procedure, shortened: as §3
Plasmodium chabaudi [19] = test: Antimalarial activity against nonlethal Plasmodium chabaudi chabaudi AS infected in C57BL/6 mouse assessed as inhibition of parasitemia at 0.75 mg/kg/day, ip administered 1 hr post-infection and measured on day 8 post-infection; format: functional; details: route intraperitoneal; procedure, shortened: as §3
Plasmodium falciparum [20] = test: Antimalarial activity against chloroquine-sensitive Plasmodium falciparum 3D7 infected in erythrocytes after 48 hrs by [3H]hypoxanthine incorporation assay; format: functional, organism-based; procedure, shortened: as §5
Plasmodium chabaudi [21] = test: Antimalarial activity against nonlethal Plasmodium chabaudi chabaudi AS infected in C57BL/6 mouse assessed as inhibition of parasitemia at 7.5 mg/kg/day, ip administered 1 hr post-infection and measured on day 5 post-infection; format: functional; details: route intraperitoneal; procedure, shortened: as §3
Plasmodium chabaudi [22] = test: Antimalarial activity against lethal Plasmodium chabaudi chabaudi AJ infected in C57BL/6 mouse assessed as mouse survival rate at 7.5 mg/kg/day, ip administered 1 hr post-infection and measured on day 14 post-infection; format: functional; details: route intraperitoneal; procedure, shortened: as §4
Plasmodium chabaudi [23] = test: Antimalarial activity against nonlethal Plasmodium chabaudi chabaudi AS infected in C57BL/6 mouse assessed as inhibition of parasitemia at 7.5 mg/kg/day, ip administered 1 hr post-infection and measured on day 7 post-infection; format: functional; details: route intraperitoneal; procedure, shortened: as §3
Plasmodium chabaudi [24] = test: Antimalarial activity against nonlethal Plasmodium chabaudi chabaudi AS infected in C57BL/6 mouse assessed as inhibition of parasitemia at 3.75 mg/kg/day, ip administered 1 hr post-infection and measured on day 8 post-infection; format: functional; details: route intraperitoneal; procedure, shortened: as §3
Plasmodium chabaudi [25] = test: Antimalarial activity against nonlethal Plasmodium chabaudi chabaudi AS infected in C57BL/6 mouse assessed as inhibition of parasitemia at 7.5 mg/kg/day, ip administered 1 hr post-infection and measured on day 6 post-infection; format: functional; details: route intraperitoneal; procedure, shortened: as §3
Plasmodium chabaudi [26] = test: Antimalarial activity against nonlethal Plasmodium chabaudi chabaudi AS infected in C57BL/6 mouse assessed as inhibition of parasitemia at 3.75 mg/kg/day, ip administered 1 hr post-infection and measured on day 7 post-infection; format: functional; details: route intraperitoneal; procedure, shortened: as §3

Compound: O=C1NC(c2c[nH]c3ccc(O)cc23)=C/C1=C1\C(=O)Nc2ccccc21 [VIOLACEIN]
- inhibition (Plasmodium falciparum [1]): Active
- inhibition (Plasmodium chabaudi [2]): inactive
- inhibition in vivo at 7.5 mg/kg/day (Plasmodium chabaudi [3]): 84.7%
- survival at 7.5 mg/kg/day (Plasmodium chabaudi [4]): 80%
- inhibition in vivo at 7.5 mg/kg/day (Plasmodium chabaudi [5]): 59%
- inhibition (Plasmodium chabaudi [6]): inactive
- Activity [7]: Toxic
- survival at 7.5 mg/kg/day (Plasmodium chabaudi [8]): 10%
- inhibition in vivo at 0.075 mg/kg/day (Plasmodium chabaudi [9]): 12%
- IC50 (Plasmodium falciparum [10]): 630 nM
- inhibition (Plasmodium falciparum [11]): Active
- inhibition in vivo at 0.75 mg/kg/day (Plasmodium chabaudi [12]): 3.58%
- inhibition in vivo at 3.75 mg/kg/day (Plasmodium chabaudi [13]): 33.2%
- inhibition (Plasmodium chabaudi [14]): inactive
- inhibition in vivo at 3.75 mg/kg/day (Plasmodium chabaudi [15]): 64.9%
- inhibition in vivo at 0.75 mg/kg/day (Plasmodium chabaudi [16]): 39.2%
- inhibition in vivo at 7.5 mg/kg/day (Plasmodium chabaudi [17]): 50.1%
- inhibition in vivo at 0.75 mg/kg/day (Plasmodium chabaudi [18]): 20.4%
- inhibition in vivo at 0.75 mg/kg/day (Plasmodium chabaudi [19]): 48.9%
- IC50 (Plasmodium falciparum [20]): 850 nM
- inhibition in vivo at 7.5 mg/kg/day (Plasmodium chabaudi [21]): 56.5%
- survival at 7.5 mg/kg/day (Plasmodium chabaudi [22]): 14%
- inhibition in vivo at 7.5 mg/kg/day (Plasmodium chabaudi [23]): 86.9%
- inhibition in vivo at 3.75 mg/kg/day (Plasmodium chabaudi [24]): 75.7%
- inhibition in vivo at 7.5 mg/kg/day (Plasmodium chabaudi [25]): 75.4%
- inhibition in vivo at 3.75 mg/kg/day (Plasmodium chabaudi [26]): 82.1%
